# Results: ChEMBL document CHEMBL3244005, “Troponoids. 3. Synthesis and antiallergy activity of N-troponyloxamic acid esters” (J Med Chem, 1979)
# Tests used:
# Rattus norvegicus [1] = experiment: Antiallergic activity in Sprague-Dawley CD rat assessed as inhibition of passive anaphylaxis-induced hind paw edema at 30 mg/kg, ip relative to control; assay type: functional; settings: Rattus norvegicus, Sprague-Dawley CD, ip, route intraperitoneal
# How it was run: (§1)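 Passive anaphylaxis (reaginic antibody) induced in rat hind paw: serum with reaginic antibody injected into left hind paw; antigen given intravenously 24 h later. Paw volume measured by mercury displacement; activity read as inhibition of paw edema versus controls. Test compounds given ip or po. Inhibition of 35% or more considered significant by Student's t test (p < 0.05).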
# Rattus norvegicus [2] = experiment: Antiallergic activity in Sprague-Dawley CD rat assessed as inhibition of passive anaphylaxis-induced hind paw edema at 10 mg/kg, ip relative to control; assay type: functional; settings: Rattus norvegicus, Sprague-Dawley CD, ip, route intraperitoneal; how it was run: as §1
# Rattus norvegicus [3] = experiment: Antiallergic activity in Sprague-Dawley CD rat assessed as inhibition of passive anaphylaxis-induced hind paw edema at 100 mg/kg, po relative to control; assay type: functional; settings: for inhibition in vivo at 100 mg/kg: Rattus norvegicus, Sprague-Dawley CD, po; how it was run: as §1
# Rattus norvegicus [4] = experiment: Antiallergic activity in Sprague-Dawley CD rat assessed as inhibition of passive anaphylaxis-induced hind paw edema at 30 mg/kg, po relative to control; assay type: functional; settings: for inhibition in vivo at 30 mg/kg: Rattus norvegicus, Sprague-Dawley CD, po; how it was run: as §1
# Rattus norvegicus [5] = experiment: Antiallergic activity in Sprague-Dawley CD rat passive anaphylaxis model assessed as hind paw edema volume at 30 mg/kg, po relative to control; assay type: functional; how it was run: as §1
# Rattus norvegicus [6] = experiment: Antiallergic activity in Sprague-Dawley CD rat passive anaphylaxis model assessed as hind paw edema volume at 10 mg/kg, po relative to control; assay type: functional; how it was run: as §1
# Rattus norvegicus [7] = experiment: Antiallergic activity in Sprague-Dawley CD rat passive anaphylaxis model assessed as hind paw edema volume at 3 mg/kg, po relative to control; assay type: functional; how it was run: as §1
# Rattus norvegicus [8] = experiment: Antiallergic activity in Sprague-Dawley CD rat assessed as inhibition of passive anaphylaxis-induced hind paw edema at 10 mg/kg, po relative to control; assay type: functional; settings: for inhibition in vivo at 10 mg/kg: Rattus norvegicus, Sprague-Dawley CD, po; how it was run: as §1
# Rattus norvegicus [9] = experiment: Antiallergic activity in Sprague-Dawley CD rat assessed as inhibition of passive anaphylaxis-induced hind paw edema at 3 mg/kg, po relative to control; assay type: functional; settings: for inhibition in vivo at 3 mg/kg: Rattus norvegicus, Sprague-Dawley CD, po; how it was run: as §1
# Cavia porcellus [10] = species on record: Cavia porcellus; experiment: Stimulation of guinea pig lung adenylate cyclase activity at 1 x 10^-3 M after 15 mins relative to control
# How it was run: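 Guinea pig lung adenyl cyclase preparation, chosen because it carries negligible cyclic nucleotide phosphodiesterase activity. Enzyme activity was read as cyclic AMP formation in the presence of test agent and compared with untreated control.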
# Rattus norvegicus [11] = experiment: Antiallergic activity in Sprague-Dawley CD rat passive anaphylaxis model assessed as hind paw edema volume at 10 mg/kg, ip relative to control; assay type: functional; settings: route intraperitoneal; how it was run: as §1
# Rattus norvegicus [12] = experiment: Antiallergic activity in Sprague-Dawley CD rat passive anaphylaxis model assessed as hind paw edema volume at 3 mg/kg, ip relative to control; assay type: functional; settings: route intraperitoneal; how it was run: as §1
# Rattus norvegicus [13] = experiment: Antiallergic activity in Sprague-Dawley CD rat passive anaphylaxis model assessed as hind paw edema volume at 1 mg/kg, ip relative to control; assay type: functional; settings: route intraperitoneal; how it was run: as §1
# Rattus norvegicus [14] = experiment: Antiallergic activity in Sprague-Dawley CD rat assessed as inhibition of passive anaphylaxis-induced hind paw edema at 3 mg/kg, ip relative to control; assay type: functional; settings: Rattus norvegicus, Sprague-Dawley CD, ip, route intraperitoneal; how it was run: as §1
# Rattus norvegicus [15] = experiment: Antiallergic activity in Sprague-Dawley CD rat assessed as inhibition of passive anaphylaxis-induced hind paw edema at 1 mg/kg, ip relative to control; assay type: functional; settings: route intraperitoneal; how it was run: as §1
# Serum [16] = experiment: Drug metabolism in serum of Sprague-Dawley CD rat passive anaphylaxis model at 0.23 mmol/kg, iv; assay type: ADME, cell-free
# How it was run: (§2)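 Rats given an iv bolus of 0.23 mmol/kg. Serum separated by centrifugation and stored frozen. Drug-derived material in serum quantified over time by UV measurement of 2-aminotropone. For 14C-labelled ester (label in ethyl group or oxalyl carbonyls), radioactivity counted in 0.2 mL serum after tissue-solubiliser digestion and scintillation fluid addition.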
# Serum [17] = experiment: Drug metabolism in serum of Sprague-Dawley CD rat passive anaphylaxis model assessed as 2-[(Carboxycarbonyl)amino]-2,4,6-cycloheptatrien-l-one level at 0.23 mmol/kg, iv; assay type: ADME, cell-free; how it was run: as §2
# Serum [18] = experiment: Drug metabolism in serum of Sprague-Dawley CD rat passive anaphylaxis model assessed as 2-aminotropone level at 0.23 mmol/kg, iv; assay type: ADME, cell-free; how it was run: as §2
# Blood = experiment: Drug metabolism in blood of Sprague-Dawley CD rat passive anaphylaxis model at 0.23 mmol/kg, iv; assay type: ADME, tissue-based; how it was run: as §2
# Rattus norvegicus [19] = experiment: Drug metabolism in po dosed Sprague-Dawley CD rat passive anaphylaxis model assessed as 2-aminotropone level; assay type: ADME, organism-based; settings: in vivo
# [20] = Inhibition of beef heart PDE assessed as cyclic AMP level; design: species or system Bos taurus
# How it was run: (§3)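 PDE from beef heart or guinea pig lung assayed by earlier-described methods; protein measured by Lowry method. IC50 taken from a plot of percent inhibition vs log inhibitor concentration, as the concentration giving 50% reduction in reaction velocity relative to uninhibited controls.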
# [21] = Inhibition of guinea pig lung PDE assessed as cyclic AMP level; design: species or system Cavia porcellus; how it was run: as §3
# Cavia porcellus [22] = species on record: Cavia porcellus; experiment: Stimulation of guinea pig lung adenylate cyclase activity at 1 x 10^-4 M after 15 mins relative to control
# Cavia porcellus [23] = species on record: Cavia porcellus; experiment: Stimulation of guinea pig lung adenylate cyclase activity at 1 x 10^-5 M after 15 mins relative to control
SMILES,inhibition in vivo at 30 mg/kg (Rattus norvegicus [1]),inhibition in vivo at 10 mg/kg (Rattus norvegicus [2]),inhibition in vivo at 100 mg/kg (Rattus norvegicus [3]),inhibition in vivo at 30 mg/kg (Rattus norvegicus [4]),also measured
CC(C)OC(=O)C(=O)Nc1cccccc1=O,96%,76%,72%,63%,–
NC(CO)(CO)CO.O=C(O)C(=O)Nc1cccccc1=O,–,–,–,–,inhibition (INH) (Rattus norvegicus [3]): 73%; inhibition (INH) (Rattus norvegicus [4]): 32%; Activity (Rattus norvegicus [5]): 0.64 mL; Activity (Rattus norvegicus [6]): 0.88 mL; Activity (Rattus norvegicus [7]): 0.83 mL; inhibition (INH) (Rattus norvegicus [8]): 7%; inhibition (INH) (Rattus norvegicus [9]): 13%
CCOC(=O)C(=O)Nc1ccccc(NC)c1=O,83%,73%,–,0%,–
O=C(Nc1cccccc1=O)C(=O)Oc1ccccc1,73%,68%,71%,31%,–
O=C(O)c1cc(=O)c2c(OCC(O)COc3cccc4oc(C(=O)O)cc(=O)c34)cccc2o1 [CROMOLYN SODIUM],77%,62%,–,–,–
Cn1c(=O)c2[nH]cnc2n(C)c1=O,–,–,–,–,Activity (Cavia porcellus [10]): 5%
COc1cccc2c(=O)c(CO)coc12,98%,70%,83%,53%,Activity (Rattus norvegicus [11]): 0.32 mL; Activity (Rattus norvegicus [12]): 0.68 mL; Activity (Rattus norvegicus [13]): 1 mL; Activity (Rattus norvegicus [5]): 0.63 mL; Activity (Rattus norvegicus [6]): 0.74 mL; Activity (Rattus norvegicus [7]): 1.13 mL; inhibition in vivo at 3 mg/kg (Rattus norvegicus [14]): 39%; inhibition in vivo at 1 mg/kg (Rattus norvegicus [15]): 14%; inhibition in vivo at 10 mg/kg (Rattus norvegicus [8]): 44%; inhibition in vivo at 3 mg/kg (Rattus norvegicus [9]): 15%
CCOC(=O)C(=O)Nc1cccccc1=O,84%,80%,91%,79%,Activity (Rattus norvegicus [11]): 0.22 mL; Activity (Rattus norvegicus [12]): 0.41 mL; Activity (Rattus norvegicus [13]): 0.95 mL; Activity (Rattus norvegicus [5]): 0.17 mL; Activity (Rattus norvegicus [6]): 0.24 mL; Activity (Rattus norvegicus [7]): 0.47 mL; inhibition in vivo at 3 mg/kg (Rattus norvegicus [14]): 62%; inhibition in vivo at 1 mg/kg (Rattus norvegicus [15]): 16%; inhibition in vivo at 10 mg/kg (Rattus norvegicus [8]): 75%; inhibition in vivo at 3 mg/kg (Rattus norvegicus [9]): 50%; Drug metabolism (Serum [16]): metabolite_detected; Drug metabolism (Serum [17]): metabolite_detected; Drug metabolism (Serum [18]): metabolite_notdetected; Drug metabolism (Blood): metabolite_detected; Drug metabolism (Rattus norvegicus [19]): metabolite_detected; IC50 [20]: 1520 µM; IC50 [21]: 1940 µM; Activity (Cavia porcellus [22]): 7%; Activity (Cavia porcellus [23]): 0%
CCOC(=O)C(=O)Nc1ccc(NC(=O)C(=O)OCC)c(=O)cc1,84%,93%,76%,61%,–
CCOC(=O)C(=O)Nc1ccccc(O)c1=O,61%,5%,0%,–,–
O=C(O)COC(=O)C(=O)Nc1cccccc1=O,93%,66%,50%,45%,–
CCOC(=O)C(=O)Nc1ccc(O)c(=O)cc1,10%,–,–,–,–
CC(C)(C)OC(=O)C(=O)Nc1cccccc1=O,79%,–,82%,47%,–
CCOC(=O)C(=O)Nc1ccccc(Oc2ccccc2)c1=O,16%,–,9%,–,–
CCOC(=O)COC(=O)C(=O)Nc1cccccc1=O,–,69%,64%,31%,–
COC(=O)C(=O)Nc1ccc(OC)c(=O)cc1,36%,–,–,–,–
CNC[C@H](O)c1ccc(O)c(O)c1,–,–,–,–,Activity (Cavia porcellus [22]): 84%
CCCCCOC(=O)C(=O)Nc1cccccc1=O,57%,61%,–,12%,–
